High-throughput results deposited in PubChem BioAssay by several laboratories.
Many of the other results were omitted from the sample, so hits are more common in it than they were.
GSH fluor: compound fluoresces at 488/530 nm on GSH beads | AID 1776 | GSH beads flow cytometry, compound fluorescence 488/530 nm; hits give high values | fluorescence (KMESF) at 10 µM | hit rate 0.25% among 190,000; in the data active means fluorescence above about 89;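 further: glutathione beads carrying GST-tagged Bcl family fusion proteins plus one bare bead set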
ABCG2 inh: human ABCG2 inhibition, ABCB1 as counter-screen; Q9UNQ0; hit rate 0.1% among 190,000; AID 1325; inhibition, % at 6.6 µM; IgMXP3 cells, JC-1 efflux, flow cytometry;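 active means inhibition above 80%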
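Test system: ABCG2 IgMXP3 and barcoded ABCB1 CCRF-Adr cell mix; Schedule: cells with compound and JC-1, 10 min at 25 °C, rotating, no wash; Technique: flow cytometry of retained JC-1 fluorescence; Measure: % inhibition of efflux relative to nicardipine and DMSO; Controls: nicardipine high and DMSO low controls.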
L major viab: Leishmania major promastigote growth inhibition | Leishmania major promastigotes, resazurin fluorescence viability | inhibition, % at 10 µM | hit rate 9% among 200,000 | AID 1063;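 further: promastigotes grown with compound for 44 hours at 28 °C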
ABCB1 inh: human ABCB1 inhibition, ABCG2 as counter-screen; CCRF-Adr cells, JC-1 efflux, flow cytometry; inhibition, % at 6.6 µM; hit rate 0.067% among 190,000; AID 1326; in the data active means inhibition above about 40%;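 further: higher value means more JC-1 retained so stronger ABCB1 efflux block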
PKD1 kinase inh: blocks activity of human protein kinase D1. PKD1 kinase fluorescence polarization assay. Q15139. inhibition, % (test concentration not listed). hit rate 0.056% among 200,000
Avidin fluor: compound fluoresces at 488/530 nm on avidin beads | compound fluorescence 488/530 nm, flow cytometry; hits give high values | fluorescence (KMESF) at 10 µM | hit rate 0.38% among 220,000 | AID 1775; in the data active means fluorescence above about 47
A number is an active result; 0 = inactive; - = not tested or not shown. Unless noted, no stated cut-off is given here; in the data, active means inhibition above about 50%; inactive means the rest.

SMILES | GSH fluor | ABCG2 inh | L major viab | ABCB1 inh | PKD1 kinase inh | Avidin fluor
C/C(=N\Nc1ccccn1)c1ccc(S(=O)(=O)NCc2ccco2)cc1 | 0 | 0 | 0 | 0 | 0 | 0
O=C(Nc1cnn(Cc2ccc(Cl)c(Cl)c2)c1)c1nc2ncccn2n1 | 0 | 0 | 0 | 0 | 0 | 0
CC(=O)NCCOc1nc(N2CCCCC2)nc(N2CCCCC2)n1 | 0 | 0 | 96 | 0 | 0 | 0
CCCOc1ccc(N2C(=O)CC(N3CCN(CCN=CC4C(=O)CC(C)(C)CC4=O)CC3)C2=O)cc1 (configuration not stated) | 0 | 0 | 0 | 0 | 0 | 0
Clc1ccc(CN2C3=NCCN3c3ccccc32)cc1Cl | 0 | 0 | 65 | 0 | 0 | 0
CCCc1cc(=O)[nH]c(SCC(=O)N2CCN(S(=O)(=O)c3ccc(Cl)cc3)CC2)n1 | 0 | 0 | 67 | 0 | 0 | 0
CCN(CC)S(=O)(=O)c1cc(NC(=O)CSc2nccn2C)ccc1C | 0 | 0 | 0 | 0 | 0 | 0
Clc1ccc(-c2nnc(-c3ccc(Br)cc3)c(N3CCSCC3)n2)cc1 | 0 | 0 | 0 | 0 | 0 | 0
CC(C)N=C(NS(=O)(=O)c1ccc(Br)cc1)c1ccc(Cl)cc1 | 0 | 0 | 0 | 0 | 0 | 0
CCn1c(SCC(=O)Nc2cc(C(C)(C)C)nn2-c2ccccc2)nnc1-c1cccs1 | 0 | 0 | 0 | 0 | 0 | 86
CCc1ccc(C2NC(=S)NC3=C2C(=O)CC(C)(C)C3)cc1 (configuration not stated) | 0 | 0 | 0 | 0 | 0 | 0
CCn1cc([N+](=O)[O-])c(C(=O)N2N=C(c3ccc4ccccc4c3)CC2c2cc(Br)ccc2O)n1 (configuration not stated) | 0 | 0 | 100.1 | 0 | 0 | 0
O=C(NCCN1CCN(Cc2ccccc2)CC1)C1c2ccccc2C(=O)N2CCc3ccccc3C12 (configuration not stated) | 0 | 0 | 0 | 0 | 0 | 112
CC(C)c1onc(C(=O)N2CCN(C(c3ccccc3)c3ccccc3)CC2)c1[N+](=O)[O-] | 0 | 0 | 0 | 0 | 0 | 0
CCOC(=O)C1(CCOc2ccccc2)CCN(Cc2ccc(C)o2)CC1 | 0 | 0 | 74 | 0 | 0 | 0
Nc1c(C(=O)NCc2ccc3c(c2)OCO3)c2nc3ccccc3nc2n1CCCN1CCOCC1 | 0 | 0 | 63 | 0 | 0 | 0
O=C(COC(=O)CCCN1C(=O)c2cccc3cccc(c23)C1=O)Nc1cccc(C(F)(F)F)c1 | 0 | 0 | 0 | 0 | 0 | 0
COC(=O)CN1C(=S)N(c2ccc(F)cc2)C(=O)C1CC(=O)Nc1ccccc1 (configuration not stated) | 0 | 0 | 0 | 0 | 0 | 0
C#CCOCCOCCOCCNc1nc(N2CCN(C(=O)[C@H](CCC(=O)O)n3cc(C(N)CC(C)C)nn3)CC2)nc(N2CCN(C(=O)[C@H](Cc3ccc(O)cc3)n3cc(C(N)[C@H](C)CC)nn3)CC2)n1 (some centres not stated) | 0 | 0 | 0 | 0 | 0 | 0
O=C(Cn1nc(-c2ccccc2)ccc1=O)Nc1ccc(N2CCN(C(=O)c3cccs3)CC2)cc1 | 0 | 0 | 0 | 0 | 0 | 0
NC(=O)c1nc(C2CCCCC2)nc2c1[nH]c(=O)n2-c1ccc(F)cc1 | 0 | 0 | 54 | 0 | 0 | 0
CCOCCCNC(=O)c1ccc(-n2c(=S)[nH]c3ccccc3c2=O)cc1 | 0 | 0 | 0 | 0 | 0 | 0
CCOC(=O)/C(C#N)=C/c1cn(CCC(=O)O)nc1-c1ccc(Cl)cc1 | 0 | 0 | 0 | 0 | 0 | 0
COc1ccc(C2CC(c3cccs3)=NN2C(=S)Nc2ccccc2)cc1OC (configuration not stated) | 0 | 0 | 71 | 0 | 0 | 0
COc1cc(NC(=S)NCCC(c2ccccc2)c2ccccc2)cc(OC)c1 | 0 | 0 | 0 | 0 | 0 | 0
SMILES | GSH fluor | ABCG2 inh | L major viab | ABCB1 inh | PKD1 kinase inh | Avidin fluor
Cc1ccc(CNC(=O)COc2ccccc2-c2ccccc2)cc1 | 0 | 0 | 69.6 | 0 | 0 | 0
CCc1nnc(NC(=O)c2ccc(Cl)c(S(=O)(=O)N3CCc4ccccc4C3)c2)s1 | 0 | 0 | 51.8 | 0 | 0 | 0
Cc1ccc(NC(=O)C(=O)C2C(=O)Nc3ccccc32)cc1 (configuration not stated) | - | - | - | - | - | 0
CNC(=O)C1Cc2ccccc2CN1S(=O)(=O)c1cccs1 (configuration not stated) | 0 | 0 | 68 | 0 | 0 | 0
COc1cc(CN2CCCC(C(=O)c3ccc4c5c(cccc35)CC4)C2)cc(OC)c1O (configuration not stated) | 0 | 0 | 99 | 0 | 0 | 0
CC(C)C(O)(C#CCN1CCCCCC1)c1ccccc1 (configuration not stated) | 0 | 0 | 83 | 0 | 0 | 0
COCCNC(=S)NC1CC2CCCC(C1)N2Cc1ccco1 (configuration not stated) | 0 | 0 | 0 | 0 | 0 | 0
CC(=C\C(=O)O)/C(=C/c1ccccc1)C(=O)O | 0 | 0 | 0 | 0 | 0 | 0
COc1ccc(C(=O)NNC2CC(=O)N(Cc3ccc(Cl)cc3)C2=O)cc1OC (configuration not stated) | 0 | 0 | 0 | 0 | 0 | 0
